The values that follow come from ChEMBL document CHEMBL4304834, “3-Amino-chromanes and Tetrahydroquinolines as Selective 5-HT2B, 5-HT7, or σ1 Receptor Ligands” (ACS Med Chem Lett, 2019).

The target in assay [1] is T1, Alpha-1A adrenergic receptor (Homo sapiens, UniProt P35348).
T1 sequence (P35348 whole entry): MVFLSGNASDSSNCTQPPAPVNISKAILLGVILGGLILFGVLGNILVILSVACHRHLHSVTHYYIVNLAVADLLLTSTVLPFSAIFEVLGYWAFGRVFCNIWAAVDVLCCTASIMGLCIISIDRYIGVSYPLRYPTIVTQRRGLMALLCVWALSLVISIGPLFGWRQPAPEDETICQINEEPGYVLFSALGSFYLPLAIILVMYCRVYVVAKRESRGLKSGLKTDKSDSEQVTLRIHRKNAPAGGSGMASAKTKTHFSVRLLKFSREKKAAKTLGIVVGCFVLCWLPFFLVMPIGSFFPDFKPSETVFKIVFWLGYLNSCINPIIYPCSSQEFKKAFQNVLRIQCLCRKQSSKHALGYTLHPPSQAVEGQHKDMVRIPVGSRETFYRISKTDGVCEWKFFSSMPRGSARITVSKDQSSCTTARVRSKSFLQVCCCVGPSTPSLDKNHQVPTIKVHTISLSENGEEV
The experiment in a line: Displacement of [3H]-Prazosin from human recombinant adrenergic alpha1A receptor expressed in cells after 90 mins by microbeta scintillation counting method. It counts as cell-based. In short, it runs like this: (§1)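 Radioligand binding was run by the NIMH Psychoactive Drug Screening Program. Compounds were first screened at 10 μM. Those giving ≥50% binding were taken to full competition curves. Ki is reported as pKi from a sigmoidal curve fit of triplicate measurements in a single experiment; the error is the curve-fit error.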

The target in assay [2] is Beta-1 adrenergic receptor (Homo sapiens, UniProt P08588). Nature of the assay: Displacement of [125I]-pindolol from human recombinant adrenergic Beta1 receptor expressed in Flp-In CHO cells after 90 mins by microbeta scintillation counting method. Format: cell-based. In outline: (§2)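 Radioligand binding run by the NIMH Psychoactive Drug Screening Program. […] Otherwise Ki comes from sigmoidal curve fits of triplicate measurements in a single experiment, or is averaged over repeated experiments each run in triplicate.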
Beta-1 adrenergic receptor, sequence (P08588 whole entry): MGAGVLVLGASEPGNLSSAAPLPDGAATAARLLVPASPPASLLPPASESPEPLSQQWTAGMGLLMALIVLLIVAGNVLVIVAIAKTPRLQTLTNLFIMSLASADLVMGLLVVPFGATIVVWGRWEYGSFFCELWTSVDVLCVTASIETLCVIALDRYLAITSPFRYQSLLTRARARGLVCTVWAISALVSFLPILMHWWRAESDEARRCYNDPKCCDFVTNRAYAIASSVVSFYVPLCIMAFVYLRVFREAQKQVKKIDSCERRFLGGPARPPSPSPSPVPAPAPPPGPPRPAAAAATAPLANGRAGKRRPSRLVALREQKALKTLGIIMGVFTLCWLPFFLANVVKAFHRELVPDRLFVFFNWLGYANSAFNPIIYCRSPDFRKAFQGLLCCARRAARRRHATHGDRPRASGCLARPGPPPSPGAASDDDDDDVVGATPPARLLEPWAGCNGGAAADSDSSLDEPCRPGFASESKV

The target in assay [3] is T2, D(1A) dopamine receptor (Homo sapiens, UniProt P21728). Nature of the assay: Displacement of [3H]-SCH23390 from human recombinant dopamine D1 receptor expressed in HEKT cells after 90 mins by microbeta scintillation counting method. It counts as cell-based. In outline: as §1
T2 sequence (P21728 whole entry): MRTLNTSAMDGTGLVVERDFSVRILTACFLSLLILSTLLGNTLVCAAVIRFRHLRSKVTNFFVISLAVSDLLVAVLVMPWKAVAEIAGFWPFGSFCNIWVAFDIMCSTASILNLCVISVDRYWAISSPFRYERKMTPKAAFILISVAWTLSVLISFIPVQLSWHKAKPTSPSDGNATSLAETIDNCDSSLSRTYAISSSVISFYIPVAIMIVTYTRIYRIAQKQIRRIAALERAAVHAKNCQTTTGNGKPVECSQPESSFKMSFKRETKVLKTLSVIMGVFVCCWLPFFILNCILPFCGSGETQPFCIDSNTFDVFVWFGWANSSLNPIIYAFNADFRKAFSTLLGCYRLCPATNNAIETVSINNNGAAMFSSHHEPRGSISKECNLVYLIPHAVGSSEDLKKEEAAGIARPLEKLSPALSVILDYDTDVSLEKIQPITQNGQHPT
The target in assay [4] is D(2) dopamine receptor (Homo sapiens, UniProt P14416). The experiment in a line: Displacement of [3H]-N-methylspiperone from human recombinant dopamine D2 receptor expressed in stable fibroblast cells after 90 mins by microbeta scintillation counting method. It counts as cell-based. In outline:
as §2

Assay [5] addresses Mu-type opioid receptor (Homo sapiens, UniProt P35372). The experiment in a line: Displacement of [3H]-DAMGO from human recombinant MOR receptor expressed in stable HEK cells after 90 mins by microbeta scintillation counting method. It counts as cell-based. In short, it runs like this: as §2
A short description of assay [6]: Displacement of [3H]-Flunitrazepam from BZP receptor in rat brain after 90 mins by microbeta scintillation counting method. Format: tissue-based. In short, it runs like this:
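Radioligand binding run by the NIMH Psychoactive Drug Screening Program. Otherwise Ki comes from sigmoidal curve fits of triplicate measurements in a single experiment, or is averaged over repeated experiments each run in triplicate.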

In assay [7] the target is Kappa-type opioid receptor (Homo sapiens, UniProt P41145). Nature of the assay: Displacement of [3H]-U69593 from human recombinant KOR receptor expressed in stable HEK cells after 90 mins by microbeta scintillation counting method. It counts as cell-based. In outline: as §1
Kappa-type opioid receptor, sequence (P41145 whole entry): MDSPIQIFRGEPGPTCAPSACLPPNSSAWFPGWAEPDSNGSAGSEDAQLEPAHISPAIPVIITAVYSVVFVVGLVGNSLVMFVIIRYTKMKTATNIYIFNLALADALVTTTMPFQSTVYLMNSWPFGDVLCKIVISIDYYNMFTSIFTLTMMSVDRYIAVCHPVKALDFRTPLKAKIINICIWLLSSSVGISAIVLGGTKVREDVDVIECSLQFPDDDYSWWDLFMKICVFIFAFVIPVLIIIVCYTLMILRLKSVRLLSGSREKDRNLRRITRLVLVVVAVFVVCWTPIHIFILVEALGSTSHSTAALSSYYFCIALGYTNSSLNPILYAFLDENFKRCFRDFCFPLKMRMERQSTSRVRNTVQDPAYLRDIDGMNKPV
Assay [8] deals with T3, Alpha-1A adrenergic receptor (Homo sapiens) (UniProt P35348).
T3 sequence (whole entry): T1 sequence (P35348 whole entry)
The experiment in a line: Displacement of [3H]-Prazosin from human recombinant adrenergic alpha1A receptor expressed in cells at 10 uM after 90 mins by microbeta scintillation counting method relative to control. Format: cell-based.

In assay [9] the target is Histamine H4 receptor (Homo sapiens, UniProt Q9H3N8). The experiment in a line: Displacement of [3H]-Histamine from human recombinant histamine H4 receptor expressed in HEKT cells after 90 mins by microbeta scintillation counting method. Format: cell-based. In outline:
as §2

Assay [10] concerns the target D(1B) dopamine receptor (Homo sapiens, UniProt P21918). Nature of the assay: Displacement of [3H]-SCH23390 from human recombinant dopamine D5 receptor expressed in HEKT cells after 90 mins by microbeta scintillation counting method. Format: cell-based. In outline:
as §1

Assay [11] has as its target T4, 5-hydroxytryptamine receptor 1A (Homo sapiens, UniProt P08908).
T4 sequence (P08908 whole entry): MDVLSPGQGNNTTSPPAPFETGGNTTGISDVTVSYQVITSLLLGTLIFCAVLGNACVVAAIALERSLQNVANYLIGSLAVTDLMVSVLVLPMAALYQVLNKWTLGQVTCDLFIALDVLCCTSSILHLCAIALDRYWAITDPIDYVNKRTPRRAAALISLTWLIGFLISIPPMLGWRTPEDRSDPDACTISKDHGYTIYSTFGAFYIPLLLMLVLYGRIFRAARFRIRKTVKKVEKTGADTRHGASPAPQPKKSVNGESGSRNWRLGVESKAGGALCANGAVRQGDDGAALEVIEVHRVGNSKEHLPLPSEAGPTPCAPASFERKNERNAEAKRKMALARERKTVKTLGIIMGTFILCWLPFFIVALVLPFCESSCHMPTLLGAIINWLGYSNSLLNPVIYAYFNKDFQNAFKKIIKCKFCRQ
Nature of the assay: Displacement of [3H]-Way100635 from human recombinant 5-HT1A expressed in stable CHO cells after 90 mins by microbeta scintillation counting method. It counts as cell-based. In short, it runs like this: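 Run by NIMH Psychoactive Drug Screening Program. Otherwise, competition binding curves are generated and pKi is taken from a sigmoidal curve fit. Data are either triplicate measurements within one experiment, with the error from the fit, or the mean of repeated experiments, each run in triplicate.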

Assay [12] addresses T2, D(1A) dopamine receptor. Nature of the assay: Displacement of [3H]-SCH23390 from human recombinant dopamine D1 receptor expressed in HEKT cells at 10 uM after 90 mins by microbeta scintillation counting method relative to control. Format: cell-based.
In assay [13] the target is T5, Muscarinic acetylcholine receptor M4 (Homo sapiens) (UniProt P08173).
T5 sequence (whole entry): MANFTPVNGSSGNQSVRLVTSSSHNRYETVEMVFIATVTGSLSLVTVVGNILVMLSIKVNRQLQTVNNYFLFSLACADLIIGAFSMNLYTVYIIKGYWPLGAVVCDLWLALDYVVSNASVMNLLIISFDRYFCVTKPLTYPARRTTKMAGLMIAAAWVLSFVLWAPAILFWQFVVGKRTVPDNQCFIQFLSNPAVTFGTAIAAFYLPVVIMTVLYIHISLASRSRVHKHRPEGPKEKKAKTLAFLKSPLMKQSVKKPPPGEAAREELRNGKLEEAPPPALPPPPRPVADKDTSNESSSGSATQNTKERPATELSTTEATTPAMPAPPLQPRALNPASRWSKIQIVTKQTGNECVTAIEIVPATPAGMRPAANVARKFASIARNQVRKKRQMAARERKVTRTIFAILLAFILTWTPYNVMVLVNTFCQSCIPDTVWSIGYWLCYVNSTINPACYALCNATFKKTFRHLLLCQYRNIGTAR
The experiment in a line: Displacement of [3H]-QNB/[3H]-NMS from human recombinant Muscarinic acetylcholine M4 receptor expressed in stable CHO cells at 10 uM after 90 mins by microbeta scintillation counting method relative to control. It counts as cell-based.

Assay [14] deals with 5-hydroxytryptamine receptor 1B (Homo sapiens, UniProt P28222). The experiment in a line: Displacement of [3H]5-CT from human recombinant 5-HT1B receptor expressed in stable HEK cells after 90 mins by microbeta scintillation counting method. It counts as cell-based. In outline: as §1
5-hydroxytryptamine receptor 1B, sequence (P28222 whole entry): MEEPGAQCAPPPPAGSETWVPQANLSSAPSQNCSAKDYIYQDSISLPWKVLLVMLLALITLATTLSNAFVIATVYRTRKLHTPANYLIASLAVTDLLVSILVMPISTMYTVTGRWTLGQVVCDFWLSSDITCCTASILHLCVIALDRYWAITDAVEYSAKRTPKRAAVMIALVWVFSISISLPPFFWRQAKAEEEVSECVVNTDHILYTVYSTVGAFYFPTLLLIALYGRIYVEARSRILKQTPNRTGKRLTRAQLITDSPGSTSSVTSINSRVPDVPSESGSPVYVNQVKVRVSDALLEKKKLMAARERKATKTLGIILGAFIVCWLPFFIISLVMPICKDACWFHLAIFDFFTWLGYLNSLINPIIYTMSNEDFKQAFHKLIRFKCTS

D(1B) dopamine receptor, sequence (P21918 whole entry): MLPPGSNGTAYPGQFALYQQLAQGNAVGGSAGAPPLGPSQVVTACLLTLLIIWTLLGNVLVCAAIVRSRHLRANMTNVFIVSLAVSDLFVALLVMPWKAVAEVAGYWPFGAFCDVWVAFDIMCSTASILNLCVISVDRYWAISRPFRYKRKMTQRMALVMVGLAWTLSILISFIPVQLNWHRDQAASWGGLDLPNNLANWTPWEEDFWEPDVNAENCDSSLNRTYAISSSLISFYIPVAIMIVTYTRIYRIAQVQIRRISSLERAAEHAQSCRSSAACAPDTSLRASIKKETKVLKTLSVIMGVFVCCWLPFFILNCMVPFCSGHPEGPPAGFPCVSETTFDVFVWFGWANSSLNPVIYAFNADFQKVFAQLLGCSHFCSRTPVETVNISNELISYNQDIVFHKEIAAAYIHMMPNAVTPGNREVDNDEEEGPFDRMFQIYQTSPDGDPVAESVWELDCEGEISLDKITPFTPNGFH
D(2) dopamine receptor, sequence (P14416 whole entry): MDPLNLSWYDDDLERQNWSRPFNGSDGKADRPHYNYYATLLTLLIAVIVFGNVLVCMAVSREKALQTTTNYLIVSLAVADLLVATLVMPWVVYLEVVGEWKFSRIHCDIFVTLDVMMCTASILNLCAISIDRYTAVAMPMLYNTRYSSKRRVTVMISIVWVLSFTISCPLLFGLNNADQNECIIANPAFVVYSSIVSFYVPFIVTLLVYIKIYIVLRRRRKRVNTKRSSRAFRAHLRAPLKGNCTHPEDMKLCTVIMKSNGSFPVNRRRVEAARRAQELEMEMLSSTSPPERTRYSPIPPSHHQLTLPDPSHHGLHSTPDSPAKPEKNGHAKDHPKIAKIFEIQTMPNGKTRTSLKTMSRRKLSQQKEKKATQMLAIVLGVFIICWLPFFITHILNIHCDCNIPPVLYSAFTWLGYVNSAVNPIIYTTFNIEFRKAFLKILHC
Mu-type opioid receptor, sequence (P35372 whole entry): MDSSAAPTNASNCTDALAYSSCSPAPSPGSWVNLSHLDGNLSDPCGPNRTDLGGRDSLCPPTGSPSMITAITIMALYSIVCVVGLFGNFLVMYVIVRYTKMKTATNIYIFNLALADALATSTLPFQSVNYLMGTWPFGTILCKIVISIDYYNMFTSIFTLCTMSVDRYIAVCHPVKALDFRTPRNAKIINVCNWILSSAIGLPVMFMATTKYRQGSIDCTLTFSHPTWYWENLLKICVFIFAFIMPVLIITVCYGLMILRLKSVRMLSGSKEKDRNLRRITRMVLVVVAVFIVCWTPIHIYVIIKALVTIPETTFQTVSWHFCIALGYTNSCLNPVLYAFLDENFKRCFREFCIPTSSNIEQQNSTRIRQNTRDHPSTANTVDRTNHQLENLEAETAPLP
Histamine H4 receptor, sequence (Q9H3N8 whole entry): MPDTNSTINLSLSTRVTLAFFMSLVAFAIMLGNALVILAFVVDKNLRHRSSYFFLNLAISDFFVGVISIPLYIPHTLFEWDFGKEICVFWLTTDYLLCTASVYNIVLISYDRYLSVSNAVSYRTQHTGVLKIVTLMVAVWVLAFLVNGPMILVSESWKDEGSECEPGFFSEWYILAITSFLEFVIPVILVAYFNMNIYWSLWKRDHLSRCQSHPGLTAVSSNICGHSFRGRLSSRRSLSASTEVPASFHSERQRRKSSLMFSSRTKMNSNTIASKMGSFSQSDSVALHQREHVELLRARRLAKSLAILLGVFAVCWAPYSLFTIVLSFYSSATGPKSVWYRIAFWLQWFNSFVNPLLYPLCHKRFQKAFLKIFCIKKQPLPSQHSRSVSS

On to `CC[C@H]1c2cc(OC)ccc2CC[C@@]1(C)N` (racemic), for which the Ki in assay [1] was over 10 µM; in assay [2] it was over 10 µM; in assay [3], over 10 µM; in assay [4], over 10 µM; in assay [5], 2 µM; in assay [7], 0.316 µM. Also, the Ki in assay [9] was over 10 µM; in assay [10] it was over 10 µM; in assay [11] (read-out: pKi (converted)), 0.631 µM; in [14], over 10 µM. For the same molecule, the pKi in assay [6] amounted to 5.8. Further, the inhibition in assay [8], in [12] and in [13] was under 50% in each case.
`C[C@@]12CN(c3ccccc3)c3ccccc3[C@@H]1CCN2` (racemic): the Ki is over 10 µM in assay [1]; 3.16 µM in assay [2]; over 10 µM in assay [3]; over 10 µM in assay [4]; over 10 µM in assay [5]; over 10 µM in assay [7]. In addition, the Ki is over 10 µM in assay [9]; over 10 µM in [10]; over 10 µM in [11] (cho, read-out: Ki); over 10 µM in assay [11] (read-out: pKi (converted)); over 10 µM in assay [14].
Take `CC[C@H]1c2cc(C)ccc2OC[C@@]1(C)N` (racemic): the Ki in assay [1], in [2], in assay [3], in [4], in assay [5] and in assay [7] was over 10 µM each time. Besides, the Ki in assay [9] was over 10 µM; in assay [10] it was over 10 µM; in [11] (read-out: pKi (converted)), 2 µM; in [14], over 10 µM. In addition, in assay [6], the pKi is listed as under 5. Further, the inhibition in assay [8], in assay [12] and in assay [13] was under 50% each time.
For `CC[C@H]1c2ccccc2N(c2ccccc2)C[C@@]1(C)N` (racemic), the Ki is 1.58 µM in assay [1]; over 10 µM in assay [2]; over 10 µM in assay [3]; over 10 µM in assay [4]; over 10 µM in assay [5]; over 10 µM in [7]. Also, the Ki was over 10 µM in assay [9], over 10 µM in assay [10], 0.074 µM in assay [11] (read-out: Ki) and over 10 µM in assay [14].
With `COc1cc(OC)c2c(c1)OC[C@@]1(C)NCC[C@@H]21` (racemic), the Ki was over 10 µM in assay [1]; 1 µM in assay [2]; over 10 µM in assay [3]; over 10 µM in assay [4]; over 10 µM in [5]; over 10 µM in assay [7]. Besides, the Ki in [9] is over 10 µM; in [10] it was over 10 µM; in assay [11] (read-out: pKi (converted)), 1 µM; in [14] it was over 10 µM. Moreover, the pKi in assay [6] came to 5.2. Further, the inhibition in assay [8], in [12] and in assay [13] was under 50% in each case.
